≈ marks a conversion by molar mass, not a printed value.
Key:
Staphylococcus aureus [1] = test: Antimicrobial activity against Staphylococcus aureus SG511 after 24 hrs by Kirby-Bauer agar diffusion assay; format: functional
How it was run: (§1)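 Modified Kirby-Bauer well diffusion. Overnight LB cultures (18–24 h) were standardized in 0.9% saline to 0.5 McFarland and mixed into melted MHII agar at 47–50 °C, giving ~5×10³ CFU/mL. 9 mm wells received 50 µL of 2.0 mM compound in 10:1 MeOH:DMSO. Plates were incubated 24 h at 37 °C, then growth-inhibition zone diameter was measured (mm) by caliper.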

Micrococcus luteus [2] = test: Antimicrobial activity against Micrococcus luteus ATCC 10240 after 24 hrs by Kirby-Bauer agar diffusion assay; format: functional; how it was run: as §1
Pseudomonas aeruginosa [3] = test: Antimicrobial activity against Pseudomonas aeruginosa 799/WT after 24 hrs by Kirby-Bauer agar diffusion assay; format: functional; how it was run: as §1
Bacillus subtilis [4] = test: Antimicrobial activity against Bacillus subtilis ATCC 6633 after 24 hrs by Kirby-Bauer agar diffusion assay; format: functional; how it was run: as §1
Escherichia coli [5] = test: Antimicrobial activity against Escherichia coli DC0 after 24 hrs by Kirby-Bauer agar diffusion assay; format: functional; how it was run: as §1
Enterococcus faecalis [6] = test: Antimicrobial activity against Enterococcus faecalis ATCC 49532 after 24 hrs by Kirby-Bauer agar diffusion assay; format: functional; how it was run: as §1
Escherichia coli [7] = test: Antimicrobial activity against Escherichia coli DC2 after 24 hrs by Kirby-Bauer agar diffusion assay; format: functional; how it was run: as §1
HeLa = test: Cytotoxicity against human HeLa cells; format: cell-based
Pseudomonas aeruginosa [8] = test: Antimicrobial activity against Pseudomonas aeruginosa 799/61 after 24 hrs by Kirby-Bauer agar diffusion assay; format: functional; how it was run: as §1
PC-3 = test: Cytotoxicity against human PC3 cells; format: cell-based
[9] = system: Sporobolomyces salmonicolor; test: Antimicrobial activity against Sporidiobolus salmonicolor 549 after 24 hrs by Kirby-Bauer agar diffusion assay; format: functional; how it was run: as §1
Staphylococcus aureus [10] = test: Antimicrobial activity against Staphylococcus aureus SG511 assessed after 18 hrs by broth microdilution method; format: functional; conditions: SG511, 18 h
How it was run: (§2)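 CLSI broth microdilution in cation-adjusted MHII broth. 20 mM DMSO stocks were diluted to 512 µM, then serially 2-fold, giving final 128–0.0625 µM with 5×10⁵ CFU/mL inoculum. Incubated 18 h at 37 °C. MIC90 was the lowest concentration giving 90% inhibition by visual turbidity versus DMSO wells. Run in triplicate.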

Mycolicibacterium vaccae [11] = test: Antimicrobial activity against Mycobacterium vaccae IMET 10670 after 24 hrs by Kirby-Bauer agar diffusion assay; format: functional; how it was run: as §1
Micrococcus luteus [12] = test: Antimicrobial activity against Micrococcus luteus ATCC 10240 assessed after 18 hrs by broth microdilution method; format: functional; conditions: ATCC 10240, 18 h; how it was run: as §2
Enterococcus faecalis [13] = test: Antimicrobial activity against Enterococcus faecalis ATCC 49532 assessed after 18 hrs by broth microdilution method; format: functional; conditions: ATCC 49532, 18 h; how it was run: as §2
Staphylococcus aureus [14] = test: Antimicrobial activity against methicillin-resistant Staphylococcus aureus 134/94 after 24 hrs by Kirby-Bauer agar diffusion assay; format: functional
How it was run: (§3)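 Overnight LB cultures (18–24 h) adjusted to a 0.5 McFarland standard (1.5×10^6 CFU/mL in 0.9% saline), then 0.1 mL mixed into 34 mL molten MHII agar at 47–50 °C (~5×10^3 CFU/mL). 50 µL of 2.0 mM compound in 10:1 MeOH:DMSO placed in 9 mm wells. Incubated at 37 °C for 24 h; inhibition zone diameter (mm) measured by caliper.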

Enterococcus faecalis [15] = test: Antimicrobial activity against vancomycin-resistant Enterococcus faecalis 1528 after 24 hrs by Kirby-Bauer agar diffusion assay; format: functional; how it was run: as §3
MCF7 = test: Cytotoxicity against human MCF7 cells; format: cell-based
[16] = system: Sporobolomyces salmonicolor; test: Antimicrobial activity against Sporidiobolus salmonicolor 549 at 10 ug/ml after 24 hrs by Kirby-Bauer agar diffusion assay; format: functional; conditions: Sporobolomyces salmonicolor, 549, 24 h; read-out: DIZ
How it was run: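 Control for the yeast: amphotericin B, 10 µg/mL in 10:1 DMSO:MeOH, 50 µL per 9 mm well in inoculated MHII agar (~5×10³ CFU/mL). Incubated at 37 °C for 24 h; growth-inhibition zone diameter measured in mm.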

Mycolicibacterium vaccae [17] = test: Antimicrobial activity against Mycobacterium vaccae IMET 10670 at 5 ug/ml after 24 hrs by Kirby-Bauer agar diffusion assay; format: functional; conditions: IMET 10670, 24 h, read-out: DIZ
How it was run: (§4)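 Ciprofloxacin control, 5 µg/mL in water, 50 µL per 9 mm well in MHII agar seeded with ~5×10³ CFU/mL (saline suspension standardized to 0.5 McFarland from an overnight LB culture). Incubated at 37 °C for 24 h; inhibition zone diameter read in mm.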

Bacillus subtilis [18] = test: microbe, parasite or virus in culture; conditions: ATCC 6633, 24 h, read-out: DIZ
Pseudomonas aeruginosa [19] = test: microbe, parasite or virus in culture; conditions: 799/61, 24 h, read-out: DIZ
Enterococcus faecalis [20] = test: microbe, parasite or virus in culture; conditions: Enterococcus faecalis, 1528, 24 h, read-out: DIZ
Micrococcus luteus [21] = test: Antimicrobial activity against Micrococcus luteus ATCC 10240 at 5 ug/ml after 24 hrs by Kirby-Bauer agar diffusion assay; format: functional; conditions: ATCC 10240, 24 h, read-out: DIZ; how it was run: as §4
Escherichia coli [22] = test: Antimicrobial activity against Escherichia coli DC2 at 5 ug/ml after 24 hrs by Kirby-Bauer agar diffusion assay; conditions: DC2, 24 h, read-out: DIZ
Pseudomonas aeruginosa [23] = test: microbe, parasite or virus in culture; conditions: 799/WT, 24 h, read-out: DIZ
Staphylococcus aureus [24] = test: Antimicrobial activity against Staphylococcus aureus SG511 at 5 ug/ml after 24 hrs by Kirby-Bauer agar diffusion assay; conditions: SG511, 24 h, read-out: DIZ
Staphylococcus aureus [25] = test: microbe, parasite or virus in culture; conditions: 134/94, 24 h, read-out: DIZ
Escherichia coli [26] = test: Antimicrobial activity against Escherichia coli DC0 at 5 ug/ml after 24 hrs by Kirby-Bauer agar diffusion assay; conditions: DC0, 24 h, read-out: DIZ
Enterococcus faecalis [27] = test: microbe, parasite or virus in culture; conditions: ATCC 49532, 24 h, read-out: DIZ

Row | SMILES | diameter of the inhibition zone (DIZ) (Staphylococcus aureus [1]) [mm] | diameter of the inhibition zone (DIZ) (Micrococcus luteus [2]) [mm] | diameter of the inhibition zone (DIZ) (Pseudomonas aeruginosa [3]) | diameter of the inhibition zone (DIZ) (Bacillus subtilis [4]) | diameter of the inhibition zone (DIZ) (Escherichia coli [5]) | diameter of the inhibition zone (DIZ) (Enterococcus faecalis [6]) [mm] | diameter of the inhibition zone (DIZ) (Escherichia coli [7]) | Activity (HeLa) | diameter of the inhibition zone (DIZ) (Pseudomonas aeruginosa [8]) | Activity (PC-3) | diameter of the inhibition zone (DIZ) [9] | MIC90 (Staphylococcus aureus [10]) [µM] | diameter of the inhibition zone (DIZ) (Mycolicibacterium vaccae [11]) [mm] | MIC90 (Micrococcus luteus [12]) [µM] | MIC90 (Enterococcus faecalis [13]) [µM] | diameter of the inhibition zone (DIZ) (Staphylococcus aureus [14]) [mm] | diameter of the inhibition zone (DIZ) (Enterococcus faecalis [15]) [mm] | Activity (MCF7) | also measured
1 | CO[C@@H]1C=C[C@@H](N(O)c2ccc(Br)cn2)CC1 (racemic) | 12 | 34 | <=10 mm | <=10 mm | <=10 mm | 16 | <=10 mm | Non-toxic | <=10 mm | Non-toxic | <=10 mm | > 128 | 11 | 4 (≈ 1.2 µg/mL) | > 128 | 11 | 16 | Non-toxic | 
2 | C=C(C)C(C)N(O)c1cccc(C)n1 (racemic) | 12 | 48 | <=10 mm | <=10 mm | <=10 mm | 15 | <=10 mm | Non-toxic | <=10 mm | Non-toxic | <=10 mm | > 128 | 16 | 4 (≈ 0.769 µg/mL) | > 128 | 11 | 16 | Non-toxic | 
3 | C=C(C)C(CC/C(C)=C/CO)N(O)c1ccccn1 (racemic) | 19 | 35 | <=10 mm | 11 mm | <=10 mm | 20 | <=10 mm | Non-toxic | <=10 mm | Non-toxic | <=10 mm | 64 (≈ 16.8 µg/mL) | 16 | 8 (≈ 2.1 µg/mL) | > 128 | 16 | 16 | Non-toxic | 
4 | C[C@@H]1[C@H](O)[C@@H](C)/C=C/C=C/C=C/C=C/C=C/C=C/C=C/[C@H](O[C@@H]2O[C@H](C)[C@@H](O)[C@H](N)[C@@H]2O)C[C@@H]2O[C@](O)(C[C@@H](O)C[C@@H](O)[C@H](O)CC[C@@H](O)C[C@@H](O)CC(=O)O[C@H]1C)C[C@H](O)[C@H]2C(=O)O [AMPHOTERICIN B] |  |  |  |  |  |  |  |  |  |  |  |  |  |  |  |  |  |  | zone of inhibition at 10 µg/mL [16]: 16 mm
5 | O=C(O)c1cn(C2CC2)c2cc(N3CCNCC3)c(F)cc2c1=O [CIPROFLOXACIN] |  |  |  |  |  |  |  |  |  |  |  | 0.5 (≈ 0.166 µg/mL) |  |  | 2 (≈ 0.663 µg/mL) |  |  |  | zone of inhibition at 5 µg/mL (Mycolicibacterium vaccae [17]): ≥ 21 mm; zone of inhibition at 5 µg/mL (Bacillus subtilis [18]): ≥ 21 mm; zone of inhibition at 5 µg/mL (Pseudomonas aeruginosa [19]): ≥ 21 mm; zone of inhibition at 5 µg/mL (Enterococcus faecalis [20]): 16 mm; zone of inhibition at 5 µg/mL (Micrococcus luteus [21]): ≤ 10 mm; zone of inhibition at 5 µg/mL (Escherichia coli [22]): ≥ 21 mm; zone of inhibition at 5 µg/mL (Pseudomonas aeruginosa [23]): ≥ 21 mm; zone of inhibition at 5 µg/mL (Staphylococcus aureus [24]): ≥ 21 mm; zone of inhibition at 5 µg/mL (Staphylococcus aureus [25]): 11 mm; zone of inhibition at 5 µg/mL (Escherichia coli [26]): ≥ 21 mm; zone of inhibition at 5 µg/mL (Enterococcus faecalis [27]): 16 mm

Reference: ChEMBL document CHEMBL1914331, “N-O chemistry for antibiotics: discovery of N-alkyl-N-(pyridin-2-yl)hydroxylamine scaffolds as selective antibacterial agents using nitroso Diels-Alder and ene chemistry” (J Med Chem, 2011)
